Results reported in ChEMBL document CHEMBL1147694, “Synthesis and biological activity of conjugates between paclitaxel and the cell delivery vector penetratin” (Bioorg Med Chem Lett, 2006).

Assays:
A549 [1] = assay: Antiproliferative activity against human A549 cell line by MTT assay after 72 hrs; assay type: functional, cell-based
Summary of the method: (§1)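 Human tumour cells, MCF7 (breast) and A549 (lung), were exposed to test compounds for 72 h, and growth was read by MTT assay. IC50 is the concentration giving 50% growth inhibition, taken as the mean of three independent experiments.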

MCF7 [2] = assay: Antiproliferative activity against human MCF7 cell line by MTT assay after 72 hrs; assay type: functional, cell-based; summary of the method: as §1
A549 [3] = assay: Antiproliferative activity against human A549 cell line by MTT assay after 1 hr; assay type: functional, cell-based; conditions: A549, 1 h
Summary of the method: (§2)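 Cells were exposed to the conjugates for a short 1 h period, and viability was then quantified by MTT assay.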

MCF7 [4] = assay: Antiproliferative activity against human MCF7 cell line by MTT assay after 1 hr; assay type: functional, cell-based; conditions: MCF7, 1 h; summary of the method: as §2
[5] = Aqueous solubility of the compound; assay type: physicochemical
[6] = Half life in tissue culture medium; assay type: ADME
Summary of the method: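 Compounds were dissolved in DMEM with 10% foetal calf serum at 1 to 40 (concentration range) and incubated at 37 °C. Aliquots were withdrawn over time and analysed by RP-HPLC and mass spectrometry to give half-life. Analytical RP-HPLC used a MeCN gradient in water with 0.1% TFA over 20 min at 25 °C.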

[7] = Homo sapiens, A549, 72 h, read-out: IC50
[8] = Homo sapiens, MCF7, 72 h, read-out: IC50

Compound | IC50 (A549 [1]; [7]) [nM] | IC50 (MCF7 [2]; [8]) [nM] | IC50 (A549 [3]) [nM] | IC50 (MCF7 [4]) [nM] | solubility [5] [µg/mL] | IC50 (A549 [1]; a549) | IC50 (MCF7 [2]; mcf7) | half-life [6] [h]
CC(=O)O[C@H]1C(=O)[C@@]2(C)[C@H]([C@H](OC(=O)c3ccccc3)[C@]3(O)C[C@H](OC(=O)[C@H](O)[C@@H](NC(=O)c4ccccc4)c4ccccc4)C(C)=C1C3(C)C)[C@]1(OC(C)=O)CO[C@@H]1C[C@@H]2O [PACLITAXEL] | < 15 | < 15 | 28 | 43 | < 10 | – | – | –
CC[C@H](C)[C@H](NC(=O)[C@H](CCCCN)NC(=O)[C@@H](NC(=O)[C@H](CCC(N)=O)NC(=O)[C@H](CCCN=C(N)N)NC(=O)CC(N)CSC1CC(=O)N(CCC(=O)O[C@@H](C(=O)O[C@@H]2C(C)=CC3[C@@H](OC(C)=O)C(=O)[C@@]4(C)[C@H]([C@H](OC(=O)c5ccccc5)[C@@]2(O)C3(C)C)[C@]2(OC(C)=O)CO[C@@H]2C[C@@H]4O)[C@@H](NC(=O)c2ccccc2)c2ccccc2)C1=O)[C@@H](C)CC)C(=O)N[C@@H](Cc1c[nH]c2ccccc12)C(=O)N[C@@H](Cc1ccccc1)C(=O)N[C@@H](CCC(N)=O)C(=O)N[C@@H](CC(N)=O)C(=O)N[C@@H](CCCN=C(N)N)C(=O)N[C@@H](CCCN=C(N)N)C(=O)N[C@@H](CCSC)C(=O)N[C@@H](CCCCN)C(=O)N[C@@H](Cc1c[nH]c2ccccc12)C(=O)N[C@@H](CCCCN)C(=O)N[C@@H](CCCCN)C(N)=O (stereo partly specified) | < 15 | < 17 | 618 | 202 | – | – | – | > 8
CSCC[C@H](NC(=O)[C@H](CCCN=C(N)N)NC(=O)[C@H](CCCN=C(N)N)NC(=O)CC(N)CSC1CC(=O)N(CCC(=O)O[C@@H](C(=O)O[C@@H]2C(C)=CC3[C@@H](OC(C)=O)C(=O)[C@@]4(C)[C@H]([C@H](OC(=O)c5ccccc5)[C@@]2(O)C3(C)C)[C@]2(OC(C)=O)CO[C@@H]2C[C@@H]4O)[C@@H](NC(=O)c2ccccc2)c2ccccc2)C1=O)C(=O)N[C@@H](CCCCN)C(=O)N[C@@H](Cc1c[nH]c2ccccc12)C(=O)N[C@@H](CCCCN)C(=O)N[C@@H](CCCCN)C(N)=O (stereo partly specified) | < 15 | < 15 | 43 | 325 | > 10000 | – | – | > 8
H-RRMKWKK-NH2 | – | – | – | – | – | Not Active | Not Active | –

The remaining lines, values ahead:

IC50 (A549 [1]; [7]) [nM] | IC50 (MCF7 [2]; [8]) [nM] | IC50 (A549 [3]) [nM] | IC50 (MCF7 [4]) [nM] | solubility [5] [µg/mL] | IC50 (A549 [1]; a549) | IC50 (MCF7 [2]; mcf7) | half-life [6] [h] | Compound
– | – | – | – | – | Not Active | Not Active | – | CC[C@H](C)[C@H](NC(=O)[C@H](CCCCN)NC(=O)[C@@H](NC(=O)[C@H](CCC(N)=O)NC(=O)[C@@H](N)CCCNC(=N)N)[C@@H](C)CC)C(=O)N[C@@H](Cc1c[nH]c2ccccc12)C(=O)N[C@@H](Cc1ccccc1)C(=O)N[C@@H](CCC(N)=O)C(=O)N[C@@H](CC(N)=O)C(=O)N[C@@H](CCCNC(=N)N)C(=O)N[C@@H](CCCNC(=N)N)C(=O)N[C@@H](CCSC)C(=O)N[C@@H](CCCCN)C(=O)N[C@@H](Cc1c[nH]c2ccccc12)C(=O)N[C@@H](CCCCN)C(=O)N[C@@H](CCCCN)C(N)=O [PENETRATIN]
270 | – | – | – | – | – | – | – | CC[C@H](C)[C@H](NC(=O)[C@H](CCCCN)NC(=O)[C@@H](NC(=O)[C@H](CCC(N)=O)NC(=O)[C@H](CCCN=C(N)N)NC(=O)CC(N)CSC1CC(=O)N(CCC(=O)O[C@@H](C(=O)O[C@@H]2C(C)=CC3[C@@H](OC(C)=O)C(=O)[C@@]4(C)[C@H]([C@H](OC(=O)c5ccccc5)[C@@]2(O)C3(C)C)[C@]2(OC(C)=O)CO[C@@H]2C[C@@H]4O)[C@@H](NC(=O)c2ccccc2)c2ccccc2)C1=O)[C@@H](C)CC)C(=O)N[C@@H](Cc1c[nH]c2ccccc12)C(=O)N[C@@H](Cc1ccccc1)C(=O)N[C@@H](CCC(N)=O)C(=O)N[C@@H](CC(N)=O)C(=O)N[C@@H](CCCN=C(N)N)C(=O)N[C@@H](CCCN=C(N)N)C(=O)N[C@@H](CCSC)C(=O)N[C@@H](CCCCN)C(=O)N[C@@H](Cc1c[nH]c2ccccc12)C(=O)N[C@@H](CCCCN)C(=O)N[C@@H](CCCCN)C(=O)O (stereo partly specified)
